The target in the experiment is RXFP2 (Homo sapiens, UniProt Q8WXD0). Type of experiment: cell-based. Conditions: for agonist/antagonist character at RXFP2 (in words): cAMP reporter gene assay. The gist of the method:
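HEK-293T cells were co-transfected in 96-well format with RXFP2 and a pCRE–β-galactosidase reporter plasmid. They were exposed to increasing concentrations of test peptide for 6 h, then the medium was aspirated and the cells frozen at −80°C overnight before β-galactosidase was measured. Signals were normalised to the maximal native INSL3 response. Triplicates were run in three experiments, with pEC50 from a variable-slope sigmoidal fit.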

Sequence of RXFP2 (Q8WXD0 whole entry): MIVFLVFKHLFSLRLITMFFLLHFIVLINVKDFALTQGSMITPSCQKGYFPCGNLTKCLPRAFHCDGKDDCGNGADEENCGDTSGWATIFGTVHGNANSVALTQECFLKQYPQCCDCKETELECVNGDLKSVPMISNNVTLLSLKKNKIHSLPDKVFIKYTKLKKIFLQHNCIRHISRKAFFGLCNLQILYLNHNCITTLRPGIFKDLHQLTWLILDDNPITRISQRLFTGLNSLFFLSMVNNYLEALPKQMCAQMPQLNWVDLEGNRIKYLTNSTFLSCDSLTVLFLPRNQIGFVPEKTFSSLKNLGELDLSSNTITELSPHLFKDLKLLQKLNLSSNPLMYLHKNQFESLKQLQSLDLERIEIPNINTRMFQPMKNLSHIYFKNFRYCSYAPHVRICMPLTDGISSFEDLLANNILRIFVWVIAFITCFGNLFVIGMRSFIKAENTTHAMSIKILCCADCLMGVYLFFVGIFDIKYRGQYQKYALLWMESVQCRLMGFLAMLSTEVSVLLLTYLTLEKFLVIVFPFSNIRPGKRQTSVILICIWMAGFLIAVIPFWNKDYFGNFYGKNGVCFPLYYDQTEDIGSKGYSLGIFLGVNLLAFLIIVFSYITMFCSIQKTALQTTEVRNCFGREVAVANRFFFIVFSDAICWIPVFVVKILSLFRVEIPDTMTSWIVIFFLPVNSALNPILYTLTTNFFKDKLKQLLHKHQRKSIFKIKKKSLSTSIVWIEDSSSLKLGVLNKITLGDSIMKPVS

For `CSCC[C@H](NC(=O)[C@H](CCC(=O)O)NC(=O)[C@@H]1CCCN1C(=O)[C@@H](NC(=O)[C@@H]1CCCN1)[C@@H](C)O)C(=O)N[C@@H](CCCNC(=N)N)C(=O)N[C@@H](CCC(=O)O)C(=O)N[C@@H](CCCCN)C(=O)N[C@@H](CC(C)C)C(=O)N[C@H]1CSSC[C@@H]2NC(=O)[C@@H](NC(=O)[C@H](CCCCN)NC(=O)[C@H](CC(N)=O)NC(=O)[C@H](C)NC(=O)[C@H](CC(C)C)NC(=O)[C@H](C)NC(=O)[C@H](CO)NC(=O)[C@H](Cc3ccc(O)cc3)NC(=O)[C@H](CC(C)C)NC(=O)[C@@H]3CCC(=O)N3)CSSC[C@H](NC(=O)CNC(=O)[C@H](C(C)C)NC(=O)[C@H](Cc3c[nH]cn3)NC2=O)C(=O)N[C@@H]([C@@H](C)O)C(=O)N[C@@H](CCCCN)C(=O)N[C@@H](CCCNC(=N)N)C(=O)N[C@@H](CO)C(=O)N[C@@H](CC(C)C)C(=O)N[C@@H](C)C(=O)N[C@@H](CCCNC(=N)N)C(=O)N[C@@H](Cc2ccccc2)C(=O)N[C@H](C(=O)O)CSSC[C@@H](C(=O)NCC(=O)NCC(=O)N2CCC[C@H]2C(=O)N[C@@H](CCCNC(=N)N)C(=O)N[C@@H](Cc2c[nH]c3ccccc23)C(=O)N[C@@H](CO)C(=O)N[C@H](C(=O)N[C@@H](CCC(=O)O)C(=O)N[C@@H](C)C(=O)O)[C@@H](C)O)NC(=O)[C@H](C(C)C)NC(=O)[C@H](CCCNC(=N)N)NC(=O)[C@H](C(C)C)NC(=O)[C@H](CC(C)C)NC(=O)[C@H](C)NC(=O)[C@H](CCCNC(=N)N)NC(=O)[C@H](C(C)C)NC(=O)[C@H](Cc2ccccc2)NC(=O)[C@H](Cc2c[nH]cn2)NC(=O)[C@H](Cc2c[nH]cn2)NC(=O)CNC1=O` [H2-A/INSL3-B], the “agonist/antagonist character at RXFP2 (in words)” value is “partial agonist”.

With `CSCC[C@H](NC(=O)[C@H](CCC(=O)O)NC(=O)[C@@H]1CCCN1C(=O)[C@@H](NC(=O)[C@@H]1CCCN1)[C@@H](C)O)C(=O)N[C@@H](CCCNC(=N)N)C(=O)N[C@@H](CCC(=O)O)C(=O)N[C@@H](CCCCN)C(=O)N[C@@H](CC(C)C)C(=O)N[C@H]1CSSC[C@@H]2NC(=O)[C@@H](NC(=O)[C@H](CC(C)C)NC(=O)[C@@H](NC(=O)[C@H](CCC(N)=O)NC(=O)[C@H](CC(C)C)NC(=O)[C@H](CC(=O)O)NC(=O)[C@@H]3CCC(=O)N3)[C@@H](C)O)CSSC[C@H](NC(=O)CNC(=O)[C@H](CC(=O)O)NC(=O)[C@H]([C@@H](C)O)NC2=O)C(=O)N[C@@H](CO)C(=O)N[C@@H](CCSC)C(=O)N[C@@H]([C@@H](C)O)C(=O)N[C@@H](CC(=O)O)C(=O)N[C@@H](CC(C)C)C(=O)N[C@@H](CO)C(=O)N[C@@H](C)C(=O)N[C@@H](CC(C)C)C(=O)N[C@H](C(=O)O)CSSC[C@@H](C(=O)NCC(=O)NCC(=O)N2CCC[C@H]2C(=O)N[C@@H](CCCNC(=N)N)C(=O)N[C@@H](Cc2c[nH]c3ccccc23)C(=O)N[C@@H](CO)C(=O)N[C@H](C(=O)N[C@@H](CCC(=O)O)C(=O)N[C@@H](C)C(=O)O)[C@@H](C)O)NC(=O)[C@H](C(C)C)NC(=O)[C@H](CCCNC(=N)N)NC(=O)[C@H](C(C)C)NC(=O)[C@H](CC(C)C)NC(=O)[C@H](C)NC(=O)[C@H](CCCNC(=N)N)NC(=O)[C@H](C(C)C)NC(=O)[C@H](Cc2ccccc2)NC(=O)[C@H](Cc2c[nH]cn2)NC(=O)[C@H](Cc2c[nH]cn2)NC(=O)CNC1=O` [INSL5-A/INSL3-B], the “agonist/antagonist character at RXFP2 (in words)” value is listed as “high affinity antagonists”. In addition, the “ability to stimulate cAMP activity in RXFP2 expressing cells” value (in concentrations up to 1 μM) is on record as “unable to stimulate cAMP”.

Source of the values: publication PMC3356098 (Frontiers in Endocrinology, 2012).
